Results: ChEMBL document CHEMBL1129444, “Peptidomimetic inhibitors of herpes simplex virus ribonucleotide reductase with improved in vivo antiviral activity” (J Med Chem, 1996)
*1 amine or outer side, *2 acyl side, *3 side chain or, on linkers, in order; H or OH if unused. Where a SMILES comes first, the peptide text is derived from it. [ ]: non-standard residue; d: D form. The star is where a group is joined. Asp(3,3-(CH2)4) = N[C@H](C(=O)O)C1(C(=O)O)CCCC1; Dibenzylacetyl = O=C(C(Cc1ccccc1)Cc1ccccc1)*; Leu(γ-Me)ol = CC(C)(C)C[C@@H](CO)N*; tBuAla = CC(C)(C)C[C@H](N)C(=O)O; Tle = CC(C)(C)[C@H](N)C(=O)O; NMeV = CN[C@H](C(=O)O)C(C)C; X1 = CC[C@@H](N*)C(C)(C)C; NH(3-pentyl) = CCC(CC)N*; Pyrrolidide = C1CCN(*)C1; NHcHex = C1CCC(N*)CC1; CO = O=C([*:1])[*:2]; X2 = CCCC(CCC)N*; NHiPr = CC(C)N*

Key:
[1] = biological target: Ribonucleotide reductase large subunit R1 (Herpes simplex virus); assay: Inhibitory effect was evaluated on Herpes simplex virus (HSV) ribonucleotide reductase (RR) enzyme.
BHK-21 [2] = assay: Effective concentration was evaluated against HSV-1 by using serum starved baby hamster kidney cells in a colorimetric viral yield assay.; assay type: functional, cell-based; conditions: Mesocricetus auratus
Summary of the method: (§1)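 Viral yield in serum-starved BHK cells, read colorimetrically. EC50 reported as mean of at least three separate determinations with standard deviation. Cytotoxicity measured in parallel by MTT (tetrazolium) metabolic assay to give CC50.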

BHK-21 [3] = assay: Effective concentration was evaluated against HSV-2 by using serum starved baby hamster kidney cells in a colorimetric viral yield assay.; assay type: functional, cell-based; conditions: Mesocricetus auratus
Summary of the method: as §1

IC50 [1] [nM]	Structure (SMILES)	EC50 (BHK-21 [2]) [nM]	EC50 (BHK-21 [3]) [nM]
20	CC(C)C[C@H](NC(=O)[C@H](CC(=O)O)NC(=O)[C@H](CC(=O)N1CCCC1)NC(=O)[C@@H](NC(=O)NC1[C@@H](C)CCC[C@@H]1C)C(C)C)C(=O)O.CC(C)C[C@H](NC(=O)[C@H](CC(=O)O)NC(=O)[C@H](CC(=O)N1CCCC1)NC(=O)[C@@H](NC(=O)NC1[C@H](C)CCC[C@H]1C)C(C)C)C(=O)O	–	–
27	CCC(CC)NC(=O)N[C@H](C(=O)N[C@@H](CC(=O)N1CCCC1)C(=O)N[C@@H](CC(=O)O)C(=O)N[C@H](C)C(C)(C)C)C(C)(C)C	–	–
100	CCC(CC)NC(=O)N[C@H](C(=O)N[C@@H](CC(=O)N1CCCC1)C(=O)N[C@@H](CC(=O)O)C(=O)NCCC(C)(C)C)C(C)(C)C	–	–
–	CC[C@@H](NC(=O)[C@@H](NC(=O)[C@@H](CC(=O)[C@@H](NC(=O)N[C@@H]1[C@H](C)CCC[C@@H]1C)C(C)(C)C)CC(=O)N1CCCC1)C1(C(=O)O)CCCC1)C(C)(C)C	50000	80000
40	CCC(CC)NC(=O)N[C@H](C(=O)N[C@@H](CC(=O)N1CCCC1)C(=O)N[C@@H](CC(=O)O)C(=O)NCC(C)(C)C)C(C)(C)C	–	–
1900	CCC(CC)NC(=O)N[C@H](C(=O)N[C@@H](CC(=O)N1CCCC1)C(=O)N[C@@H](CC(=O)O)C(=O)NCC(C)C)C(C)(C)C	–	–
3	CCC(CC)NC(=O)N[C@H](C(=O)N[C@@H](CC(=O)C(C)(C)C)C(=O)N[C@@H](CC(=O)O)C(=O)N[C@@H](CC(C)C)C(=O)O)C(C)(C)C	–	–
–	C[C@@H]1CCC[C@H](C)[C@@H]1NC(=O)N[C@H](C(=O)C[C@@H](CC(=O)C(C)(C)C)C(=O)N[C@H](C(=O)NCC(C)(C)C)C1(C(=O)O)CCCC1)C(C)(C)C	17000	26000
7	CCC(CC)NC(=O)N[C@H](C(=O)C[C@@H](CC(=O)N1CCCC1)C(=O)N[C@@H](CC(=O)O)C(=O)N[C@@H](CC(C)C)C(=O)O)C(C)(C)C	–	–
2700	CCC(CC)NC(=O)N[C@H](C(=O)N[C@@H](CC(=O)N1CCCC1)C(=O)N[C@@H](CC(=O)O)C(=O)N[C@@H](C)C(C)(C)C)C(C)(C)C	–	–
6	CCC(CC)NC(=O)N[C@H](C(=O)N[C@@H](CC(=O)N1CCCC1)C(=O)N[C@@H](CC(=O)O)C(=O)N[C@H](CO)CC(C)(C)C)C(C)(C)C	–	–
350	CCC(CC)NC(=O)N[C@H](C(=O)N[C@@H](CC(=O)N1CCCC1)C(=O)N[C@@H](CC(=O)O)C(=O)NCCC(C)C)C(C)(C)C	–	–
–	CC[C@@H](NC(=O)[C@@H](NC(=O)[C@H](CC(=O)N1CCCC1)NC(=O)[C@@H](NC(=O)N[C@@H]1[C@H](C)CCC[C@@H]1C)C(C)(C)C)C1(C(=O)O)CCCC1)C(C)(C)C	28000	40000
–	CCCC(CCC)NC(=O)N[C@H](C(=O)C[C@@H](CC(=O)C(C)(C)C)C(=O)N[C@H](C(=O)N[C@H](CC)C(C)(C)C)C1(C(=O)O)CCCC1)C(C)(C)C	6000	5000
5	CCC(CC)NC(=O)N[C@H](C(=O)C[C@@H](CC(=O)C(C)(C)C)C(=O)N[C@@H](CC(=O)O)C(=O)N[C@@H](CC(C)C)C(=O)O)C(C)(C)C	–	–
2000	CCC(CC)NC(=O)N[C@H](C(=O)N[C@@H](CC(=O)N1CCCC1)C(=O)N[C@@H](CC(=O)O)C(=O)N[C@@H](CC)C(C)(C)C)C(C)(C)C	–	–

IC50 [1] [nM]	Structure (SMILES)	EC50 (BHK-21 [2]) [nM]	EC50 (BHK-21 [3]) [nM]
–	CC[C@@H](NC(=O)[C@@H](NC(=O)[C@H](CC(=O)C(C)(C)C)NC(=O)[C@@H](NC(=O)N[C@@H]1[C@H](C)CCC[C@@H]1C)C(C)(C)C)C1(C(=O)O)CCCC1)C(C)(C)C	13000	13000
–	CC[C@@H](NC(=O)[C@@H](NC(=O)[C@@H](CC(=O)[C@@H](NC(=O)N[C@@H]1[C@H](C)CCC[C@@H]1C)C(C)(C)C)CC(=O)C(C)(C)C)C1(C(=O)O)CCCC1)C(C)(C)C	6000	7000
–	C[C@@H]1CCC[C@H](C)[C@@H]1NC(=O)N[C@H](C(=O)C[C@@H](CC(=O)C(C)(C)C)C(=O)N[C@H](C(=O)N[C@H](CO)CC(C)(C)C)C1(C(=O)O)CCCC1)C(C)(C)C	26000	26000
–	CC[C@@H](NC(=O)[C@@H](NC(=O)[C@@H](CC(=O)[C@@H](NC(=O)[C@H](C(C)C)N(C)C(=O)C(Cc1ccccc1)Cc1ccccc1)C(C)(C)C)CC(=O)C(C)(C)C)C1(C(=O)O)CCCC1)C(C)(C)C	1300	1600
18	CCC(CC)NC(=O)N[C@H](C(=O)N[C@@H](CC(=O)N1CCCC1)C(=O)N[C@@H](CC(=O)O)C(=O)N[C@H](CC)C(C)(C)C)C(C)(C)C	–	–
–	CC[C@@H](NC(=O)[C@@H](NC(=O)[C@H](CC(=O)N1CCCC1)NC(=O)[C@@H](NC(=O)[C@H](C(C)C)N(C)C(=O)C(Cc1ccccc1)Cc1ccccc1)C(C)(C)C)C1(C(=O)O)CCCC1)C(C)(C)C (Dibenzylacetyl-[NMeV][Tle]D(Pyrrolidide)[Asp(3,3-(CH2)4)]-X1)	800	1800
–	CC(C)[C@@H](C(=O)N[C@H](C(=O)N[C@@H](CC(=O)N1CCCC1)C(=O)N[C@H](C(=O)N[C@H](CO)CC(C)(C)C)C1(C(=O)O)CCCC1)C(C)(C)C)N(C)C(=O)C(Cc1ccccc1)Cc1ccccc1 (Dibenzylacetyl-[NMeV][Tle]D(Pyrrolidide)[Asp(3,3-(CH2)4)]-{Leu(γ-Me)ol})	3100	4200
55	CC(C)C[C@H](NC(=O)[C@H](CC(=O)O)NC(=O)[C@H](CC(=O)N1CCCC1)NC(=O)[C@@H](NC(=O)NC1[C@H](C)CCC[C@@H]1C)C(C)C)C(=O)O (stereo in doubt; 7)	–	–
2	CC(C)C[C@H](NC(=O)[C@H](CC(=O)O)NC(=O)[C@H](CC(=O)N1CCCC1)NC(=O)[C@@H](NC(=O)NC1[C@H](C)CCC[C@@H]1C)C(C)C)C(=O)O (stereo in doubt; 9)	–	–
15	CCC(CC)NC(=O)N[C@H](C(=O)N[C@@H](CC(=O)N1CCCC1)C(=O)N[C@@H](CC(=O)O)C(=O)N[C@@H](CC(C)C)C(=O)O)C(C)C ({NH(3-pentyl)-CO}-VD(Pyrrolidide)DL-OH)	–	–
3	CCC(CC)NC(=O)N[C@H](C(=O)N[C@@H](CC(=O)N1CCCC1)C(=O)N[C@@H](CC(=O)O)C(=O)N[C@@H](CC(C)C)C(=O)O)C(C)(C)C ({NH(3-pentyl)-CO}-[Tle]D(Pyrrolidide)DL-OH)	–	–
0.6	CCC(CC)NC(=O)N[C@H](C(=O)N[C@@H](CC(=O)N1CCCC1)C(=O)N[C@@H](CC(=O)O)C(=O)N[C@@H](CC(C)(C)C)C(=O)O)C(C)(C)C ({NH(3-pentyl)-CO}-[Tle]D(Pyrrolidide)D[tBuAla]-OH)	–	–
500	CC(C)C[C@H](NC(=O)[C@H](CC(=O)O)NC(=O)[C@H](CC(=O)N1CCCC1)NC(=O)[C@@H](NC(=O)NC1CCCCC1)C(C)C)C(=O)O ({NHcHex-CO}-VD(Pyrrolidide)DL-OH)	–	–
440	CC(C)C[C@H](NC(=O)[C@H](CC(=O)O)NC(=O)[C@H](CC(=O)N1CCCC1)NC(=O)[C@@H](NC(=O)NC(C)C)C(C)C)C(=O)O ({NHiPr-CO}-VD(Pyrrolidide)DL-OH)	–	–
7	CCCC(CCC)NC(=O)N[C@H](C(=O)N[C@@H](CC(=O)N1CCCC1)C(=O)N[C@@H](CC(=O)O)C(=O)N[C@@H](CC(C)C)C(=O)O)C(C)C ({X2-CO}-VD(Pyrrolidide)DL-OH)	–	–
–	Nc1nc2c(ncn2COCCO)c(=O)[nH]1 [ACYCLOVIR]	2000	2000
